According to paper PMC7839861 (Journal for Immunotherapy of Cancer, 2021):

Test system: MC38 tumors
Assay: Transcriptional
Format: in vivo, mouse
Conditions: 2 mg/kg ip Q3D x3
How it was run: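 hCD137 C57BL/6J mice bearing sc MC38 tumors (1 x 10^6 cells) were randomized at about 240 mm3. Groups received vehicle, 15 mg/kg test compound or 15 mg/kg enantiomeric non-binding control iv, or 2 mg/kg anti-CD137 agonist antibody ip, Q3D for 3 doses. Tumors were harvested 1 hr after the last dose. RNA (100 ng/tumor) was profiled on the nCounter mouse PanCancer IO 360 panel, and FFPE sections were stained for mouse CD8 with HRP detection.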

B1: anti-CD137 agonist antibody: anti-CD137 agonist antibody, a commercially available urelumab analog (antibody, V domains shown)
VH: QVQLQQWGAGLLKPSETLSLTCAVYGGSFSGYYWSWIRQSPEKGLEWIGEINHGGYVTYNPSLESRVTISVDTSKNQFSLKLSSVTAADTAVYYCARDYGPGNYDWYFDLWGRGTLVTVSS
VL: EIVLTQSPATLSLSPGERATLSCRASQSVSSYLAWYQQKPGQAPRLLIYDASNRATGIPARFSGSGSGTDFTLTISSLEPEDFAVYYCQQRSNWPPALTFGGGTKVEIK
T cell infiltration of tumors, histological analysis (CD8 IHC): notably increased
